Source: publication PMC10617019 (Nature cell biology, 2023)

Tests used:
[1] = tested on: HT-29 cells; assay: RIPK1 activation and necroptosis by FG-4592, HT-29 cells; format: cell-based
[2] = tested on: RIPK1, RIPK3 and MLKL activation; assay: RIPK1, RIPK3 and MLKL activation by EGLN inhibitors; format: cell-based, mouse; details: MEFs; for hallmarks of RIPK1, RIPK3 and MLKL activation, inhibitor alone: immunoblotting; for concentration needed to activate RIPK1 and necroptosis: concentration series
[3] = tested on: RIPK1 proline hydroxylation (EGLN); assay: RIPK1 proline hydroxylation in cells, pan-hydroxylation antibody; format: cell-based, murine; details: MEFs with Flag-mRIPK1; CoCl2 400 μM, 16 h
Method in brief: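 MEFs were transduced with a Flag-mouse RIPK1 expression vector for 24 h, then treated with CoCl2 (400 μM) for a further 16 h. Lysates were immunoprecipitated with anti-Flag and the complexes immunoblotted with an anti-pan-hydroxylation antibody. Three independent experiments were run.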

[4] = tested on: EGLN1; assay: in vitro hydroxylation assay with recombinant EGLN1; format: biochemical; details: 37 °C, 1 h, pH 7.5, 50 μM EGLN1, 100 μM substrate; mass spectrometry
[5] = tested on: L929 cells; assay: hypoxia-induced cell death, L929; format: cell-based; details: 1% O2; Nec-1s 25 μM; propidium iodide uptake; n = 3
Method in brief: (§1)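 HT-29 and L929 cells were held at 1% O2 with or without 25 μM Nec-1s; L929 were kept in DMEM with 10% FBS and 1% penicillin/streptomycin. Cell death was measured by propidium iodide uptake, counting PI-positive and total cells under an inverted fluorescence microscope. Values are mean ± s.d., n = 3 biological samples.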

[6] = tested on: HT-29 cells; assay: hypoxia-induced cell death, HT-29; format: cell-based; details: 1% O2; Nec-1s 25 μM; propidium iodide uptake; n = 3
Method in brief: as §1

[7] = tested on: Jurkat cells; assay: hypoxia-induced cell death, Jurkat; format: cell-based; details: 1% O2, 48 h; propidium iodide uptake; n = 3
Method in brief: (§2)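 Jurkat, THP-1 and primary fibroblasts were exposed to 1% O2 for 48 h. Cell death was measured by propidium iodide uptake, counting PI-positive and total cells under an inverted fluorescence microscope. Values are mean ± s.d., n = 3 biological samples, compared by unpaired two-tailed t-test.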

[8] = tested on: THP-1 cells; assay: hypoxia-induced cell death, THP-1; format: cell-based; details: 1% O2, 48 h; propidium iodide uptake; n = 3
Method in brief: as §2

[9] = tested on: human skin fibroblast cells; assay: hypoxia-induced cell death, human skin fibroblasts; format: cell-based; details: 1% O2, 48 h; primary fibroblasts; propidium iodide uptake; n = 3
Method in brief: as §2

[10] = tested on: Vhl knockout MEFs; assay: hypoxia-induced necroptosis in Vhl-deleted MEFs; format: cell-based, mouse; details: 1% O2; Nec-1s printed as 25 M; propidium iodide uptake; n = 3
[11] = tested on: human RIPK1 and RIPK1-P195A mutant; assay: p-RIPK1-S166 in 293T cells overexpressing WT or P195A RIPK1; format: cell-based; details: overexpressed RIPK1, 10 μM Nec-1s, n = 3
[12] = tested on: primary Ripk1 P196A MEFs; assay: TSZ or TNFα/SM-164-induced cell death and p-RIPK1-S166 in Ripk1 P196A MEFs; format: cell-based, mouse; details: Nec-1s 20 μM, n = 3
[13] = tested on: Egln1−/− MEFs; assay: TSZ- or TNFα/5z7-induced cell death, Egln1−/− MEFs; format: cell-based, mouse; details: induced by TSZ or by TNFα + 5z7 (200 nM); n = 3
Method in brief: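 Knockout MEFs were given TNFα 10 ng/mL + SM164 50 nM + zVAD.fmk 20 μM, or TNFα 10 ng/mL + 5z7 200 nM, each ± RIPK1-inhibitor test compound. TSZ death was read by PI uptake: PI-positive and total cells counted by fluorescence microscopy. TNFα/5z7 viability was read by ATP-Glo luminescence, background-subtracted, as % of untreated wells. n = 3 biological samples, mean ± s.d., two-way ANOVA.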

[14] = tested on: 786-O cells; assay: TNFα/5z7/SM-164-induced RDA in 786-O cells; format: cell-based; details: Nec-1s 10 μM; TNFα 10 ng/mL; SM-164 50 nM; 5z7 500 nM; n = 3
Method in brief: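 VHL-deficient 786-O cells were treated with TNFα, 5z7 and SM-164, with or without Nec-1s, for different times. Viability was read by ATP-Glo luminescence, expressed as a percentage of untreated wells after subtracting the blank-well background.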

[15] = tested on: Ripk1 P196A/P196A mice; assay: Nec-1s in Ripk1 P196A/P196A mice; format: in vivo, mouse; details: Nec-1s in drinking water, 7 d; n = 5-6
[16] = tested on: Vhl LKO mice (liver); assay: Nec-1s in Vhl LKO mice; format: in vivo, mouse; details: Nec-1s in drinking water, 7 days; n = 6
[17] = tested on: monocytes; details: cited from earlier work
[18] = tested on: cIAP1; details: cited from earlier work
[19] = tested on: MEFs; assay: cell death with EGLN inhibitor, MEFs; format: cell-based, mouse
Method in brief: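 MEFs in DMEM/10% FBS/1% penicillin-streptomycin were treated with graded test compound concentrations. Cell death was measured by propidium iodide uptake, counting PI-positive versus total cells by fluorescence microscopy (mean ± s.d., n = 3 biological samples). p-RIPK1-S166 and p-MLKL-S345 were immunoblotted across the concentration series after 48 h, and at 400 μM over a time course.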

[20] = tested on: Mlkl knockout cells; assay: FG-4592-induced cell death in WT and Mlkl knockout cells; format: cell-based; details: n = 3
[21] = tested on: Pro195 hydroxylation of RIPK1; assay: RIPK1 Pro195/Pro196 hydroxylation in cells; format: cell-based; details: high doses only
[22] = tested on: proline hydroxylation of RIPK1 at Pro196; assay: RIPK1 Pro196 hydroxylation in mouse liver in vivo; details: WT mouse liver; i.p. 50 or 250 mg kg^−1 every 24 h for 2 d; n = 3
[23] = tested on: MEFs; assay: TSZ-induced cell death with FG-4592, MEFs; format: cell-based, mouse; details: FG-4592 200 μM; TNFα 10 ng/mL, SM164 50 nM, zVAD.fmk 20 μM; n = 3
Method in brief: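 MEFs were given TNFα 10 ng/mL, SM164 50 nM and zVAD.fmk 20 μM, with or without test compound at 200 μM. Cell death was read by propidium iodide uptake: PI-positive and total cells were counted under an inverted fluorescence microscope. n = 3 biological independent samples, mean ± s.d., two-way ANOVA.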

[24] = tested on: WT and Ripk1 P196A/P196A mice; assay: FG-4592 in WT and Ripk1 P196A/P196A mice; format: in vivo; details: FG-4592 25 mg kg^−1 i.p., 7 days
[25] = tested on: WT mice (liver); assay: FG-4592 in vivo, WT mice: liver damage, RIPK1 activation, cell death, cytokines
[26] = tested on: pVHL interaction with RIPK1; assay: pVHL-RIPK1 interaction in cells; format: cell-based; details: DFO 200 μM; co-immunoprecipitation
Method in brief: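 RIPK1⁻/⁻ HT-29 cells were infected with expression vectors and treated with DFO 200 μM. Immunocomplexes were washed three times (20 mM Tris pH 8.0, 100 mM NaCl, 1 mM EDTA, 0.5% NP-40), resolved by SDS-PAGE and immunoblotted.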

[27] = tested on: WT RIPK1; assay: in vitro kinase assay, WT RIPK1; format: biochemical, human; details: 100 μM ATP, 30 °C, 30 min, p-RIPK1-S166 immunoblot
[28] = tested on: mutant RIPK1-P195A; assay: in vitro kinase assay, RIPK1-P195A; format: biochemical, human; details: 100 μM ATP, 30 °C, 30 min, p-RIPK1-S166 immunoblot

## COc1nccnc1NS(=O)(=O)c1ccc(NC(=O)/C=C/c2ccc([N+](=O)[O-])s2)cc1 [necrosulfonamide]
[1]; 10 μM necrosulfonamide, 48 h, n = 3
  suppression of FG-4592-induced cell death: can also suppress cell death induced by treatment with FG-4592 in HT-29 cells

## [Cl][Co][Cl] [CoCl2, cobalt chloride]
[2]
  hallmarks of RIPK1, RIPK3 and MLKL activation, inhibitor alone: showed the hallmarks of RIPK1, RIPK3 and MLKL activation
  concentration needed to activate RIPK1 and necroptosis: Only high concentrations
[3]
  RIPK1 proline hydroxylation (pan-hydroxylation antibody): could be blocked

## KNGGTLYYMAPEHLNDVNAKP [synthetic RIPK1 peptide]
[4]
  hydroxylation by recombinant EGLN1: recombinant EGLN1 hydroxylated a synthetic RIPK1 peptide containing Pro195

## CN1C(=O)NC(Cc2c[nH]c3c(Cl)cccc23)C1=O (centres unmarked) [Nec-1s, necrostatin-1s]
[5]
  hypoxia-induced cell death with Nec-1s: decreased
[6]
  hypoxia-induced cell death with Nec-1s: decreased
[7]
  hypoxia-induced cell death with Nec-1s: decreased
[8]
  hypoxia-induced cell death with Nec-1s: decreased
[9]
  hypoxia-induced cell death with Nec-1s: decreased
[10]
  hypoxia-induced necroptosis in Vhl-deleted MEFs with Nec-1s: could be decreased with the administration of Nec-1s
[11]
  inhibition of p-RIPK1-S166 (WT and P195A RIPK1): effectively inhibited
[12]
  increased cell death and RIPK1 activation with Nec-1s: both the increased cell death and RIPK1 activation were inhibited
[13]
  cell death of Egln1−/− MEFs with Nec-1s: blocked the cell death of Egln1^−/− MEFs induced by either TSZ or a combination of TNFα and 5z7
[14]
  RDA induced by TNFα, 5z7 and SM-164 with Nec-1s: could be blocked by Nec-1s
[15]
  cell death and inflammation in Ripk1 P196A/P196A mice with Nec-1s: decreased cell death and inflammation in Ripk1^P196A/P196A mice
[16]
  RIPK1 activation, cell death and inflammation in Vhl LKO mice: blocked RIPK1 activation, cell death and inflammation in Vhl hepatocyte-specific knockout mice

## COC(=O)CNC(=O)C(=O)OC [dimethyloxalylglycine]
[17]
  RIPK1 activation and caspase-independent cell death: induce RIPK1 activation and caspase-independent cell death in monocytes
[18]
  cIAP1 expression: caused a decrease in cellular inhibitor of apoptosis protein-1 (cIAP1) expression

## Cc1nc(C(=O)NCC(=O)O)c(O)c2ccc(Oc3ccccc3)cc12 [FG-4592]
[19]; 1% O2 with or without 200 μM FG-4592, n = 3
  sensitization to hypoxia-induced cell death: could sensitize cell death induced by hypoxia
[19]; MEFs, relatively high concentration, up to 400 μM at indicated times, 48 h
  RIPK1 activation and necroptosis: activated RIPK1 and induced necroptosis
[2]
  concentration needed to activate RIPK1 and necroptosis: Only high concentrations
[1]; relatively high concentration
  RIPK1 activation and necroptosis: activated RIPK1 and induced necroptosis
[20]
  effect of Mlkl deletion on FG-4592-induced cell death: deletion of Mlkl decreased cell death induced by FG-4592 treatment
[21]
  RIPK1 hydroxylation, RIPK1 activity and cell death, dose dependence: led to a decrease in the hydroxylation of RIPK1 and corresponding increases in RIPK1 activity and cell death
[22]
  RIPK1 Pro196 hydroxylation in vivo: can also reduce the proline hydroxylation of RIPK1 at Pro196 in vivo
[23]
  sensitization to TSZ-induced cell death: could sensitize cells to cell death induced by TSZ treatment
[24]
  HIF pathway induction, RIPK1 activation and cell death: can only induce the HIF pathway, without induction of RIPK1 activation and cell death
[25]; FG-4592 250 mg kg^−1 i.p., every 24 h for 2 d
  liver damage, TUNEL^+ cells and p-RIPK1-S166 in liver: caused substantial liver damage, with a large number of TUNEL^+ cells and increased p-RIPK1-S166
[25]; FG-4592 25 or 50 mg kg^−1 i.p., n = 5
  RIPK1 activation or cell death in liver: did not induce RIPK1 activation or cell death

## CC(=O)N(O)CCCCCNC(=O)CCC(=O)N(O)CCCCCNC(=O)CCC(=O)N(O)CCCCCN [DFO, deferoxamine]
[2]
  hallmarks of RIPK1, RIPK3 and MLKL activation, inhibitor alone: showed the hallmarks of RIPK1, RIPK3 and MLKL activation
  concentration needed to activate RIPK1 and necroptosis: Only high concentrations
[26]
  pVHL interaction with RIPK1: markedly decreased pVHL interaction with RIPK1 in cells

## recombinant pVHL: purified recombinant von Hippel–Lindau protein
[27]
  inhibition of RIPK1 kinase activity: could dramatically inhibit induction of the kinase activity of WT RIPK1
[28]
  inhibition of RIPK1 kinase activity: but not mutant RIPK1-P195A
